# Test results from ChEMBL document CHEMBL1128678, “Preparation of 18F-labeled muscarinic agonist with M2 selectivity” (J Med Chem, 1995).
# “And” between values parts separate entries of the source, which are not always exact repeats. Equal values may be shown once.
# Assays:
# Rattus norvegicus [1] = test: In vivo biodistribution in LT-STR after 60 min of administration in rat; format: ADME, organism-based; settings: 1 h
# Method in brief: (§1)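 [18F] tracer formulated in PBS with under 10% ethanol; 15 μCi given by tail vein to Sprague-Dawley rats (200–250 g). Groups of five sacrificed at 15, 60 or 120 min. Brain dissected into 11 regions, with blood, heart, bone and lung also collected. Tissues weighed and counted, and % ID/g calculated; n = 5 or 6.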
# Rattus norvegicus [2] = test: In vivo biodistribution in lung at 60 min for no inhibitor was co-injected in rat; format: ADME, organism-based; settings: 1 h
# Method in brief: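 [18F]tracer formulated in phosphate-buffered saline (<10% ethanol), 15 μCi injected via tail vein into Sprague-Dawley rats (200–250 g); no inhibitor co-injected. Animals sacrificed in groups of five at 60 min postinjection. Lung sample collected, weighed, counted for activity, and % ID/g calculated (n = 5 or 6).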
# Rattus norvegicus [3] = test: In vivo biodistribution in LT-THAL after 60 min of administration in rat; format: ADME, organism-based; settings: 1 h; method in brief: as §1
# Rattus norvegicus [4] = test: In vivo biodistribution in PONS after 15 min of administration in rat; format: ADME, organism-based; settings: 0.25 h; method in brief: as §1
# Rattus norvegicus [5] = test: In vivo biodistribution in blood after 60 min of administration in rat; format: ADME, organism-based; settings: 1 h; method in brief: as §1
# Rattus norvegicus [6] = test: In vivo biodistribution in heart at 60 min as a function of 5 nM of (R,R) IQNB (inhibitor) in rat; format: ADME, organism-based; settings: 1 h
# [7] = In vivo biodistribution in heart after 120 min of administration.; format: ADME, organism-based; settings: 2 h; method in brief: as §1
# Rattus norvegicus [8] = test: In vivo biodistribution in PONS after 120 min of administration in rat; format: ADME, organism-based; settings: 2 h; method in brief: as §1
# Rattus norvegicus [9] = test: In vivo biodistribution in LT-HIPP after 120 min of administration in rat; format: ADME, organism-based; settings: 2 h; method in brief: as §1
# Rattus norvegicus [10] = test: In vivo biodistribution in bone after 60 min of administration in rat; format: ADME, organism-based, Bone element; settings: 1 h; method in brief: as §1
# Rattus norvegicus [11] = test: In vivo biodistribution in heart after 15 min of administration in rat; format: ADME, organism-based; settings: 0.25 h; method in brief: as §1
# Rattus norvegicus [12] = test: In vivo biodistribution in CBLL at 60 min for no inhibitor was co-injected in rat; format: ADME, organism-based; settings: 1 h
# Rattus norvegicus [13] = test: In vivo biodistribution in MEDULL at 60 min for no inhibitor was co-injected in rat; format: ADME, organism-based; settings: 1 h
# Rattus norvegicus [14] = test: In vivo biodistribution in CBLL after 120 min of administration in rat; format: ADME, organism-based; settings: 2 h; method in brief: as §1
# Rattus norvegicus [15] = test: In vivo biodistribution in heart at 60 min for no inhibitor was co-injected in rat; format: ADME, organism-based; settings: 1 h
# Rattus norvegicus [16] = test: In vivo biodistribution in blood after 15 min of administration in rat; format: ADME, organism-based; settings: 0.25 h; method in brief: as §1
# Rattus norvegicus [17] = test: In vivo biodistribution in LT-HIPP at 60 min for no inhibitor was co-injected in rat; format: ADME, organism-based; settings: 1 h
# Rattus norvegicus [18] = test: In vivo biodistribution in LT-CTX after 15 min of administration in rat; format: ADME, organism-based; settings: 0.25 h; method in brief: as §1
# Rattus norvegicus [19] = test: In vivo biodistribution in bone after 15 min of administration in rat; format: ADME, organism-based, Bone element; settings: 0.25 h; method in brief: as §1
# Rattus norvegicus [20] = test: In vivo biodistribution in PONS after 60 min of administration in rat; format: ADME, organism-based; settings: 1 h; method in brief: as §1
# Rattus norvegicus [21] = test: In vivo biodistribution in LT-STR at 60 min for no inhibitor was co-injected in rat; format: ADME, organism-based; settings: 1 h
# Rattus norvegicus [22] = test: In vivo biodistribution in LT-STR after 120 min of administration in rat; format: ADME, organism-based; settings: 2 h; method in brief: as §1
# Rattus norvegicus [23] = test: In vivo biodistribution in LT-THAL after 120 min of administration in rat; format: ADME, organism-based; settings: 2 h; method in brief: as §1
# Rattus norvegicus [24] = test: In vivo biodistribution in LT-CTX at 60 min for no inhibitor was co-injected co-injected in rat; format: ADME, organism-based; settings: 1 h
# Rattus norvegicus [25] = test: In vivo biodistribution in heart at 60 min as a function of 500 nM of (R,S) -fluoromethyl QNB(inhibitor) in rat; format: ADME, organism-based; settings: 1 h
# Rattus norvegicus [26] = test: In vivo biodistribution in blood at 60 min for no inhibitor was co-injected in rat; format: ADME, organism-based; settings: 1 h
# Rattus norvegicus [27] = test: In vivo biodistribution in CBLL after 15 min of administration in rat; format: ADME, organism-based; settings: 0.25 h; method in brief: as §1
# Rattus norvegicus [28] = test: In vivo biodistribution in LT-HIPP after 15 min of administration in rat; format: ADME, organism-based; settings: 0.25 h; method in brief: as §1
# Rattus norvegicus [29] = test: In vivo biodistribution in bone after 120 min of administration in rat; format: ADME, organism-based, Bone element; settings: 2 h; method in brief: as §1
# [30] = In vivo biodistribution in bone at 60 min for no inhibitor was co-injected in rat; format: ADME, organism-based, Bone element; settings: 1 h
# Rattus norvegicus [31] = test: In vivo biodistribution in MEDULL after 15 min of administration in rat; format: ADME, organism-based; settings: 0.25 h; method in brief: as §1
# Rattus norvegicus [32] = test: In vivo biodistribution in blood after 120 min of administration in rat; format: ADME, organism-based; settings: 2 h; method in brief: as §1
# Rattus norvegicus [33] = test: In vivo biodistribution in LT-CTX after 60 min of administration in rat; format: ADME, organism-based; settings: 1 h; method in brief: as §1
# Rattus norvegicus [34] = test: In vivo biodistribution in lung after 120 min of administration in rat; format: ADME, organism-based; settings: 2 h; method in brief: as §1
# Rattus norvegicus [35] = test: In vivo biodistribution in MEDULL after 60 min of administration in rat; format: ADME, organism-based; settings: 1 h; method in brief: as §1
# Rattus norvegicus [36] = test: In vivo biodistribution in LT-THAL at 60 min for no inhibitor was co-injected in rat; format: ADME, organism-based; settings: 1 h
# Rattus norvegicus [37] = test: In vivo biodistribution in heart after 60 min of administration in rat; format: ADME, organism-based; settings: 1 h; method in brief: as §1
# Rattus norvegicus [38] = test: In vivo biodistribution in LT-HIPP after 60 min of administration in rat; format: ADME, organism-based; settings: 1 h; method in brief: as §1
# Rattus norvegicus [39] = test: In vivo biodistribution in CBLL after 60 min of administration in rat; format: ADME, organism-based; settings: 1 h; method in brief: as §1
# Rattus norvegicus [40] = test: In vivo biodistribution in lung after 15 min of administration in rat; format: ADME, organism-based; settings: 0.25 h; method in brief: as §1
# Rattus norvegicus [41] = test: In vivo biodistribution in LT-CTX after 120 min of administration in rat; format: ADME, organism-based; settings: 2 h; method in brief: as §1
# Rattus norvegicus [42] = test: In vivo biodistribution in LT-CTX at 60 min for no inhibitor was co-injected in rat; format: ADME, organism-based; settings: 1 h
# Rattus norvegicus [43] = test: In vivo biodistribution in MEDULL after 120 min of administration in rat; format: ADME, organism-based; settings: 2 h; method in brief: as §1
# Rattus norvegicus [44] = test: In vivo biodistribution in lung after 60 min of administration in rat; format: ADME, organism-based; settings: 1 h; method in brief: as §1
# Rattus norvegicus [45] = test: In vivo biodistribution in LT-STR after 15 min of administration in rat; format: ADME, organism-based; settings: 0.25 h; method in brief: as §1
# [46] = target: T1, Muscarinic acetylcholine receptor M2 (Rattus norvegicus, UniProt P10980); test: In vitro binding affinity towards Muscarinic acetylcholine receptor M2 was determined by measuring its ability to displace [3H]-AF-DX 384 from rat heart membranes; design: species or system Membrane
# T1 sequence (P10980 whole entry): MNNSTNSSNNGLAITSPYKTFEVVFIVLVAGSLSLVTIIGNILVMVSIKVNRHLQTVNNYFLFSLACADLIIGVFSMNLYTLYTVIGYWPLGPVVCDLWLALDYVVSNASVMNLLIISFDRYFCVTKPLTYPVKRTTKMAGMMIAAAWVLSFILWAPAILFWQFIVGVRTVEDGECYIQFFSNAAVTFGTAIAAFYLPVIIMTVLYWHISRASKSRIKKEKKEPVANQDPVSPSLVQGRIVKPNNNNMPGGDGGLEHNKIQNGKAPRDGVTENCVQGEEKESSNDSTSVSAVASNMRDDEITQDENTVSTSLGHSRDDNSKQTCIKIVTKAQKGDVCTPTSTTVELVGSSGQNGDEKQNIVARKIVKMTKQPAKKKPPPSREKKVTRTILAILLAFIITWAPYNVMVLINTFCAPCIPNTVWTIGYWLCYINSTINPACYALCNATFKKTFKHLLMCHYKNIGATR
# Method in brief: (§2)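 Displacement binding performed by NovaScreen. For M1, the tracer was [3H]pirenzepine with bovine striatal membranes. For M2, it was [3H]AF-DX 384 with rat heart membranes. Ki values in nM were calculated by LIGAND analysis.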
# [47] = target: T2, Muscarinic acetylcholine receptor M1 (Bos taurus, UniProt Q8WMX0); test: In vitro binding affinity towards Muscarinic acetylcholine receptor M1 was determined by measuring its ability to displace [3H]pirenzepine from bovine striatal membranes; design: species or system Striatum, Membrane; method in brief: as §2
# T2 sequence (Q8WMX0 whole entry): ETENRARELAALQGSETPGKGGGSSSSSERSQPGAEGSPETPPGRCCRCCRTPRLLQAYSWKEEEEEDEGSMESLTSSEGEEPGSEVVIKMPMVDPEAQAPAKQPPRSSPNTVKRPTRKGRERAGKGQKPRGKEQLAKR
# [48] = target: Muscarinic acetylcholine receptor M3 (Cavia porcellus, UniProt Q8VH26); test: In vitro binding affinity towards Muscarinic acetylcholine receptor M3 was determined by measuring its ability to displace [3H]-N-methyl- Scopolamine from guinea pig ileum; format: tissue-based
# Sequence of Muscarinic acetylcholine receptor M3 (Q8VH26 whole entry): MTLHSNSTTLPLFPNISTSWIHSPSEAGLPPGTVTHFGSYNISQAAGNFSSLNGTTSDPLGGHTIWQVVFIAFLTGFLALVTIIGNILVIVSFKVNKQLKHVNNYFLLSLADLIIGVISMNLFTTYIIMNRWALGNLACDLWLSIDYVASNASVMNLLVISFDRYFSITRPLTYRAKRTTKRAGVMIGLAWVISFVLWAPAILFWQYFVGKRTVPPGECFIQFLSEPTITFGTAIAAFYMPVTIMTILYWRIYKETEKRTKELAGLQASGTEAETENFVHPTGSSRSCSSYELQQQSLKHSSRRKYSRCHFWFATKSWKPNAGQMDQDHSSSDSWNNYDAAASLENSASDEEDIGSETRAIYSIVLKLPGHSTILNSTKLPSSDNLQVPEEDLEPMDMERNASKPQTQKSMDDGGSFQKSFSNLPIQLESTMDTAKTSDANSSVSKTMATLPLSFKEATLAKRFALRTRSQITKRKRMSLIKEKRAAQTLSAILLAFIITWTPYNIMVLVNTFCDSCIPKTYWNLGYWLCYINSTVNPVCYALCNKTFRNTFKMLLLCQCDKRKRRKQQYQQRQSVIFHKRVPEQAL
compound,measurement,setting,value
CN1CC=C(c2nsnc2SCCC[18F])CC1,ID/g,Rattus norvegicus [1],0.353%
same,ID/g,Rattus norvegicus [2],0.372%
same,ID/g,Rattus norvegicus [3],0.293%
same,ID/g,Rattus norvegicus [4],0.824%
same,ID/g,Rattus norvegicus [5],0.124%
same,ID/g,Rattus norvegicus [6],0.13% and 0.43% and 0.49% and 0.46% and 0.44% and 0.54% and 0.63% and 0.42%
same,ID/g,[7],0.096%
same,ID/g,Rattus norvegicus [8],0.238%
same,ID/g,Rattus norvegicus [9],0.119%
same,ID/g,Rattus norvegicus [10],0.762%
same,ID/g,Rattus norvegicus [11],0.324%
same,ID/g,Rattus norvegicus [12],0.382% and 0.44% and 0.47%
same,ID/g,Rattus norvegicus [13],0.529% and 0.63% and 0.71%
same,ID/g,Rattus norvegicus [14],0.154%
same,ID/g,Rattus norvegicus [15],0.171%
same,ID/g,Rattus norvegicus [16],0.181%
same,ID/g,Rattus norvegicus [17],0.429% and 0.47% and 0.65%
same,ID/g,Rattus norvegicus [18],1.125%
same,ID/g,Rattus norvegicus [19],0.225%
same,ID/g,Rattus norvegicus [20],0.385%
same,ID/g,Rattus norvegicus [21],0.448% and 0.46% and 0.64%
same,ID/g,Rattus norvegicus [22],0.123%
same,ID/g,Rattus norvegicus [23],0.153%
same,ID/g,Rattus norvegicus [24],0.7%
same,ID/g,Rattus norvegicus [25],0.17% and 0.44% and 0.43% and 0.39% and 0.48% and 0.56% and 0.61%
same,ID/g,Rattus norvegicus [26],0.126% and 0.13% and 0.18%
same,ID/g,Rattus norvegicus [27],0.766%
same,ID/g,Rattus norvegicus [28],0.826%
same,ID/g,Rattus norvegicus [29],0.993%
same,ID/g,[30],0.501%
same,ID/g,Rattus norvegicus [31],0.788%
same,ID/g,Rattus norvegicus [32],0.1%
same,ID/g,Rattus norvegicus [33],0.368%
same,ID/g,Rattus norvegicus [34],0.156%
same,ID/g,Rattus norvegicus [35],0.438%
same,ID/g,Rattus norvegicus [36],0.413% and 0.45% and 0.56%
same,ID/g,Rattus norvegicus [37],0.121%
same,ID/g,Rattus norvegicus [38],0.363%
same,ID/g,Rattus norvegicus [39],0.285%
same,ID/g,Rattus norvegicus [40],0.871%
same,ID/g,Rattus norvegicus [41],0.139%
same,ID/g,Rattus norvegicus [42],0.484% and 0.52%
same,ID/g,Rattus norvegicus [43],0.226%
same,ID/g,Rattus norvegicus [44],0.261%
same,ID/g,Rattus norvegicus [45],0.861%
CN1CCC=C(c2nsnc2SCCCF)C1,Ki,[46],2.2 nM
same,Ki,[47],7.4 nM
same,Ki,[48],79.7 nM
CCCSc1nsnc1C1=CCN(C)CC1,Ki,[46],1.5 nM
same,Ki,[47],23 nM
same,Ki,[48],163 nM
CCCCCSc1nsnc1C1=CCN(C)CC1,Ki,[46],4 nM
same,Ki,[47],36 nM
same,Ki,[48],> 10000 nM
CN1CCC=C(c2nsnc2SCCF)C1,Ki,[46],1.8 nM
same,Ki,[47],25 nM
same,Ki,[48],> 10000 nM
CN1CCC=C(c2nsnc2SCCCCCF)C1,Ki,[46],6.3 nM
same,Ki,[47],2.3 nM
same,Ki,[48],160 nM
